SMILES strings stand for the structures. Square brackets hold non-standard residues; d marks the D form. Peptide text beside a SMILES is read from it. * marks the point of attachment. OBzl(3,5-(CF3)2) = FC(F)(F)c1cc(CO*)cc(C(F)(F)F)c1

In experiment [1] the target is Mu-type opioid receptor (Cavia porcellus, UniProt P97266). Nature of the experiment: Agonist activity at mu opioid receptor in Hartley guinea pig ileum assessed as inhibition of electrically-stimulated muscle contraction. The experiment is classed as functional, tissue-based. The gist of the method: (§1)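 Isolated tissues, electrically stimulated at supramaximal voltage: guinea pig (male Hartley) ileum LMMP (1 g tension, Krebs, 0.1 Hz, 0.4 ms) and male ICR mouse vas deferens (0.5 g, Mg-free Krebs, 0.1 Hz, 2.0 ms), both at 37 °C.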
Sequence of Mu-type opioid receptor (Cavia porcellus, UniProt P97266) (P97266 whole entry): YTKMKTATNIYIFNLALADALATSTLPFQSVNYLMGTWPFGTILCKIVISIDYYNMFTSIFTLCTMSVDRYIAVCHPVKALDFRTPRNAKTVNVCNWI

Experiment [2] deals with Substance-P receptor (Cavia porcellus) (UniProt P30547). Nature of the experiment: Antagonist activity at NK1 receptor in Hartley guinea pig isolated ileum assessed as inhibition of substance P-induced muscle contraction. Format: functional, tissue-based. In outline:
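Guinea pig ileum LMMP (male Hartley), 1 g tension, in oxygenated Krebs at 37 °C, with 1 μM naloxone present. Substance P dose–response curves were run with and without peptide. Responses were expressed as % of the maximal peak of the control substance P curve, and Ke was derived from these curves.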

In experiment [3] the target is T1, Delta-type opioid receptor (Homo sapiens, UniProt P41143). Nature of the experiment: Agonist activity at human delta opioid receptor expressed in HN9.10 cells assessed by [35S]GTP-gamma-S binding assay relative to control. Format: functional, cell-based. The gist of the method: (§2)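 Membranes (10 μg) from transfected cells stably expressing hDOR or rMOR, in 1 mL of 50 mM HEPES pH 7.4 with 1 mM EDTA, 5 mM MgCl2, 30 μM GDP, 1 mM DTT, 100 mM NaCl, 0.1 mM PMSF, 0.1% BSA and 0.1 nM [35S]GTPγS. Peptide added at various concentrations in duplicate, 90 min at 30 °C, then filtration. Nonspecific binding defined with 10 μM GTPγS. Stimulation taken as % over basal; EC50 and Emax by nonlinear regression from two independent experiments.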
T1 sequence (P41143 whole entry): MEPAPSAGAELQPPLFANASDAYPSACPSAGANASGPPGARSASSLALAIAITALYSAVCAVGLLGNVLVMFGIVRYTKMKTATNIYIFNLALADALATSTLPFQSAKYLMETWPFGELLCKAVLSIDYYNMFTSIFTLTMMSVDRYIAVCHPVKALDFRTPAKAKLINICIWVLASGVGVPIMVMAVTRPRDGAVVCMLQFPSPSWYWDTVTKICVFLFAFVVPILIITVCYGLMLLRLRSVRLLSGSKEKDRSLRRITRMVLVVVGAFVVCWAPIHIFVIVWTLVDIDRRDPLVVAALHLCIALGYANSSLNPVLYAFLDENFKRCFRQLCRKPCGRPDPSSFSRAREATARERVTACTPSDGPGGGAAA
(In general: Binding of GTPγS marks nucleotide exchange on a G protein.)

Experiment [4] is described as follows: Ratio of IC50 for mu opioid receptor in GPI assay to IC50 for delta opioid receptor in MVD assay. The experiment is classed as functional. In outline:
as §1

In experiment [5] the target is Mu-type opioid receptor (Rattus norvegicus) (UniProt P33535). Nature of the experiment: Agonist activity at rat mu opioid receptor expressed in HN9.10 cells assessed by [35S]GTP-gamma-S binding assay relative to control. The experiment is classed as functional, cell-based. The gist of the method:
as §2

Experiment [6] addresses Mu-type opioid receptor (Cavia porcellus) (UniProt P97266). The experiment can be described thus: Agonist activity at mu opioid receptor in Hartley guinea pig isolated ileum assessed as muscle contraction at 1 uM relative to KCl. Format: functional, tissue-based. The gist of the method: (§3)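 Guinea pig ileum LMMP (male Hartley) in oxygenated Krebs at 37 °C, 1 g tension, exposed to peptide at the tested antagonist concentration. Any contraction was expressed relative to the initial KCl-induced contraction of the same tissue. Testing stopped at […].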

The target in experiment [7] is T2, Mu-type opioid receptor (Rattus norvegicus, UniProt P33535). Nature of the experiment: Agonist activity at rat mu opioid receptor expressed in HN9.10 cells assessed by [35S]GTP-gamma-S binding assay. The experiment is classed as functional, cell-based. The gist of the method:
as §2

The target of experiment [8] is Substance-P receptor (Cavia porcellus) (UniProt P30547). Nature of the experiment: Agonist activity at NK1 receptor in Hartley guinea pig isolated ileum assessed as muscle contraction relative to KCl. Format: functional, tissue-based. Details: concentration or dose not given beside the values. The gist of the method: as §3
Sequence of Substance-P receptor (Cavia porcellus) (P30547 whole entry): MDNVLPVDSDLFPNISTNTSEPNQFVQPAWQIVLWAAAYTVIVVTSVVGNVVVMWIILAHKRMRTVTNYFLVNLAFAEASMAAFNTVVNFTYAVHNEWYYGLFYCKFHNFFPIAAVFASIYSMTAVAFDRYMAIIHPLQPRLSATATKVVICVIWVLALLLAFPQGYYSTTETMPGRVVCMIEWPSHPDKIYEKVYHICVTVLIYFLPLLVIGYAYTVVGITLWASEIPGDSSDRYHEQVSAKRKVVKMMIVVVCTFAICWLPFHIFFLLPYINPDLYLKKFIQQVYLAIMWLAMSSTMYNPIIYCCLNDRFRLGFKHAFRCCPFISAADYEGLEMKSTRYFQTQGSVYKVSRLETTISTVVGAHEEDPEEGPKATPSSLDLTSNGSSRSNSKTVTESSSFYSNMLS
Experiment [9] is described as follows: Ratio of Ki for rat mu opioid receptor to Ki for human delta opioid receptor. In outline:
(§4)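 Competition binding on crude membranes (50 μg) from cells stably expressing rMOR ([3H]DAMGO, 1.0 nM) or hDOR ([3H]DPDPE, 1.0 nM). Buffer was 50 mM Tris pH 7.4 with peptidase/protease inhibitors and 1 mg/mL BSA. Ten peptide concentrations were run in duplicate for 3 h at 25 °C, with 10 μM naloxone for nonspecific binding. Separation by filtration and scintillation counting; IC50 by nonlinear regression from two experiments; Ki by Cheng–Prusoff.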

The nature of experiment [10]: Ratio of EC50 for rat mu opioid receptor to EC50 for human delta opioid receptor by [35S]GTPgammaS binding assay. Format: functional. The gist of the method:
as §2

Experiment [11] addresses T1, Delta-type opioid receptor. Nature of the experiment: Agonist activity at human delta opioid receptor expressed in HN9.10 cells assessed by [35S]GTP-gamma-S binding assay. The experiment is classed as functional, cell-based. In outline:
as §2

For experiment [12], the target named is T1, Delta-type opioid receptor. The experiment can be described thus: Displacement of [3H]DPDPE from human delta opioid receptor expressed in HN9.10 cells. Format: cell-based. Background: In a radioligand displacement assay an active substance lowers the binding of a labelled ligand.
In experiment [13] the target is T2, Mu-type opioid receptor. The experiment can be described thus: Displacement of [3H]DAMGO from rat mu opioid receptor expressed in HN9.10 cells. The experiment is classed as cell-based. In outline:
as §4

T2 sequence (P33535 whole entry): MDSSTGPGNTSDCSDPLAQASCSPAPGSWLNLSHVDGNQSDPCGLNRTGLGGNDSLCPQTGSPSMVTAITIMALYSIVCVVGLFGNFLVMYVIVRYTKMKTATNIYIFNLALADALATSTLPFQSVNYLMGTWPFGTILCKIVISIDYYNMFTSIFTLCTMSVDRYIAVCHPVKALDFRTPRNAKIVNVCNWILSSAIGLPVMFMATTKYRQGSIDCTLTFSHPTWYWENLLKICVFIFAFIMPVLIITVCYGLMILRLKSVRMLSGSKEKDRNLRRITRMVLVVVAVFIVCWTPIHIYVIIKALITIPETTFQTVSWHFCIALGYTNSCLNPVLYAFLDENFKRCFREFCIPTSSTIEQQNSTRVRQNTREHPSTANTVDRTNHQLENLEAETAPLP
Sequence of Mu-type opioid receptor (Rattus norvegicus) (P33535 whole entry): as above
Sequence of Mu-type opioid receptor (Cavia porcellus) (P97266 whole entry): as the sequence (P97266 whole entry) above

As for `CC(C)C[C@H](NC(=O)[C@@H]1CCCN1C(=O)[C@H](CC[S+](C)[O-])NC(=O)[C@H](Cc1ccccc1)NC(=O)CNC(=O)[C@@H](C)NC(=O)[C@@H](N)Cc1ccc(O)cc1)C(=O)N[C@@H](Cc1c[nH]c2ccccc12)C(=O)OCc1cc(C(F)(F)F)cc(C(F)(F)F)c1` (some centres undefined), the IC50 in [1] was found to be 150 nM. In addition, the Ke in experiment [2] worked out at 7.8 nM. Also, the Emax in experiment [3] came out at 52%.

As for `CC(C)C[C@H](NC(=O)[C@@H]1CCCN1C(=O)[C@H](Cc1ccccc1)NC(=O)[C@H](Cc1ccccc1)NC(=O)CNC(=O)[C@@H](C)NC(=O)[C@@H](N)Cc1ccc(O)cc1)C(=O)N[C@@H](Cc1c[nH]c2ccccc12)C(=O)OCc1cc(C(F)(F)F)cc(C(F)(F)F)c1`, the Ratio IC50 in experiment [4] was over 1. Further, the Emax in experiment [5] came out at 36%; in experiment [3], 39%. Besides, the Activity in experiment [6] came to 7%; in experiment [8] it was 0%. Moreover, the half-maximal effective concentration (EC50) in [7] turned out to be 59 nM; in [11], 21 nM. Further, in [9], the Ratio Ki turned out to be 1.9. For the same molecule, in experiment [10], the Ratio EC50 was found to be 2.8. The same molecule came in with an inhibition constant Ki in experiment [12] of 15 nM. The Ke in [2] was found to be 14 nM.

With `CC(C)C[C@@H](NC(=O)[C@H](Cc1ccccc1)NC(=O)CNC(=O)[C@@H](C)NC(=O)[C@@H](N)Cc1ccc(O)cc1)C(=O)O` [DADLE], in experiment [1], the IC50 turned out to be 24 nM.

Take `CC(=O)N[C@@H](Cc1c[nH]c2ccccc12)C(=O)OCc1cc(C(F)(F)F)cc(C(F)(F)F)c1`: the Ke in experiment [2] came to 250 nM.

With `CCCC[C@@H](C(=O)N1CCC[C@H]1C(=O)N[C@@H](CC(C)C)C(=O)N[C@@H](Cc1c[nH]c2ccccc12)C(=O)OCc1cc(C(F)(F)F)cc(C(F)(F)F)c1)N(C)C(=O)[C@H](Cc1ccccc1)NC(=O)CNC(=O)[C@@H](C)NC(=O)[C@@H](N)Cc1ccc(O)cc1`, the Activity in experiment [6] was 12%; in experiment [8], 2%. The molecule also displayed an EC50 in [11] of 360 nM. In addition, the Ke in [2] was 4.6 nM. In [3], this molecule gave an Emax of 290%.

As to `CC(C)C[C@H](NC(=O)[C@@H]1CCCN1C(=O)[C@@H](Cc1ccccc1)NC(=O)[C@H](Cc1ccccc1)NC(=O)CNC(=O)[C@@H](C)NC(=O)[C@@H](N)Cc1ccc(O)cc1)C(=O)N[C@@H](Cc1c[nH]c2ccccc12)C(=O)OCc1cc(C(F)(F)F)cc(C(F)(F)F)c1`, the Ratio IC50 in experiment [4] was over 2.4. In addition, the Emax in [5] was 24%; in experiment [3] it was 23%. Further, the results for the Activity in [6] and in [8] were 9% and 0%, respectively. Besides, the EC50 was 350 nM in experiment [7] and 17 nM in experiment [11]. In addition, the Ratio Ki in experiment [9] was 4.1. Also, in experiment [10], the Ratio EC50 was 20. Besides, the Ke in experiment [2] is 70 nM.

With `CCCC[C@H](NC(=O)[C@H](Cc1ccccc1)NC(=O)CNC(=O)[C@@H](C)NC(=O)[C@@H](N)Cc1ccc(O)cc1)C(=O)N1CCC[C@H]1C(=O)N[C@@H](CC(C)C)C(=O)N[C@@H](Cc1c[nH]c2ccccc12)C(=O)OCc1cc(C(F)(F)F)cc(C(F)(F)F)c1`, the Activity in experiment [8] came out at 0%. In addition, the IC50 in experiment [1] worked out at 370 nM. For the same molecule, the EC50 in [11] came out at 4 nM. Further, in [2], the Ke amounted to 7.9 nM. In [3], the Emax was 130%.

With `CC(C)C[C@H](NC(=O)[C@@H]1CCCN1C(=O)[C@H](CC(C)C)NC(=O)[C@H](Cc1ccccc1)NC(=O)CNC(=O)[C@@H](C)NC(=O)[C@@H](N)Cc1ccc(O)cc1)C(=O)N[C@@H](Cc1c[nH]c2ccccc12)C(=O)OCc1cc(C(F)(F)F)cc(C(F)(F)F)c1`, in experiment [13], affinity was put at a Ki of 23 nM. Further, in experiment [4], the Ratio IC50 stood at 3.4. Besides, the results for the Emax in [5] and in [3] were 45% and 43%, respectively. In addition, in experiment [7], the 50% effective concentration (EC50) came out at 33 nM. The Activity in [8] was 0%. Besides, the Ratio Ki in experiment [9] was determined as 4.7. The Ratio EC50 in [10] was 3.4. The IC50 in [1] is 340 nM. Also, in experiment [2], the Ke turned out to be 19 nM.

For the molecule `CSCC[C@H](NC(=O)[C@H](Cc1ccccc1)NC(=O)CNC(=O)[C@@H](C)NC(=O)[C@@H](N)Cc1ccc(O)cc1)C(=O)N1CCC[C@H]1C(=O)N[C@@H](CC(C)C)C(=O)N[C@@H](Cc1c[nH]c2ccccc12)C(=O)OCc1cc(C(F)(F)F)cc(C(F)(F)F)c1`, the Emax in [5] is 42%; in experiment [3] it was 45%. In addition, the Activity in [8] turned out to be 0%. The IC50 in experiment [1] was 360 nM. This molecule also showed an EC50 in experiment [11] of 2.9 nM. The Ke in experiment [2] worked out at 25 nM.

`CC(C)C[C@H](NC(=O)[C@@H]1CCCN1C(=O)CNC(=O)[C@H](Cc1ccccc1)NC(=O)CNC(=O)[C@@H](C)NC(=O)[C@@H](N)Cc1ccc(O)cc1)C(=O)N[C@@H](Cc1c[nH]c2ccccc12)C(=O)OCc1cc(C(F)(F)F)cc(C(F)(F)F)c1` (H-Y[dA]GFGPLW-{OBzl(3,5-(CF3)2)}): the Emax was 36% in [5] and 34% in experiment [3]. The results for the EC50 in [7] and in [11] were 42 nM and 50 nM, respectively. Besides, the Activity in experiment [8] stood at 0%. For the same molecule, the IC50 in experiment [1] was found to be 380 nM. Besides, the Ke in experiment [2] was 5.4 nM.

In general, IC50 refers to the midpoint of a concentration-inhibition curve. One may read the Emax as the maximal effect, on the per cent scale that the assay sets. As a reminder, the EC50 is the concentration needed to bring the measured effect to its halfway point. Broadly, the Ki is a dissociation constant, usually derived from enzyme kinetics or from competition with a known ligand.

(Values after ChEMBL document CHEMBL1143706, “Design, synthesis, and biological evaluation of novel bifunctional C-terminal-modified peptides for delta/mu opioid receptor agonists and neurokinin-1 receptor antagonists” (J Med Chem, 2007).)
